{"source": "ChEMBL document CHEMBL1140108", "about": "“In vivo positron emission tomography (PET) imaging with an alphavbeta6 specific peptide radiolabeled using 18F-\"click\" chemistry: evaluation and comparison with the corresponding 4-[18F]fluorobenzoyl- and 2-[18F]fluoropropionyl-peptides” (J Med Chem, 2008)", "settings_in_all_cases": "in vivo", "key": {"[1]": {"tested_on": "Pancreas", "assay": "Biodistribution in pancreas of athymic nu/nu mouse bearing human alphavbeta6 expressing DX3purobeta6 cells at 15 to 30 uCi, iv after 1 hr", "format": "ADME, organism-based", "outline": "(§1)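 Male athymic nu/nu mice carried s.c. xenografts on opposite shoulder flanks: 3 × 10^6 DX3puro or DX3puroβ6 cells in serum-free DMEM, integrin expression checked by flow cytometry beforehand, used 2-5 weeks later. [18F]-peptide (approx. 15-30 μCi) in isotonic solution given i.v. via tail-vein catheter under 3% isoflurane. 1 h conscious uptake, then sacrificed and dissected (n = 3 per tracer). Organs γ-counted, decay-corrected, reported as % ID/g.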"}, "[2]": {"tested_on": "Liver", "assay": "Biodistribution in liver of athymic nu/nu mouse bearing human alphavbeta6 expressing DX3purobeta6 cells at 15 to 30 uCi, iv after 1 hr", "format": "ADME, organism-based", "outline": "as §1"}, "[3]": {"assay": "Biodistribution ratio of human alphavbeta6 expressing DX3purobeta6 cells to human alphavbeta6 deficient DX3puro cells bearing athymic nu/nu mouse at 15 to 30 uCi, iv after 1 hr", "format": "ADME, organism-based", "outline": "(§2)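 Tumour ratios were taken from 1 h biodistribution in male nu/nu mice bearing DX3puro and DX3puroβ6 s.c. shoulder xenografts (3 × 10^6 cells). Dosing was approx. 15-30 μCi [18F]-peptide i.v. by tail-vein catheter under isoflurane, with conscious uptake. Tissues were γ-counted as decay-corrected % ID/g (n = 3 per tracer), and the ratio was formed from these values.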"}, "[4]": {"assay": "Biodistribution in urine of athymic nu/nu mouse bearing human alphavbeta6 expressing DX3purobeta6 cells at 15 to 30 uCi, iv after 1 hr", "format": "ADME, organism-based", "outline": "as §1"}, "[5]": {"tested_on": "Lung", "assay": "Biodistribution in lung of athymic nu/nu mouse bearing human alphavbeta6 expressing DX3purobeta6 cells at 15 to 30 uCi, iv after 1 hr", "format": "ADME, organism-based", "outline": "as §1"}, "[6]": {"assay": "Biodistribution ratio of human alphavbeta6 expressing DX3purobeta6 cells bearing athymic nu/nu mouse to blood of athymic nu/nu mouse bearing human alphavbeta6 expressing DX3purobeta6 cells at 15 to 30 uCi, iv after 1 hr", "format": "ADME, organism-based", "outline": "as §2"}, "[7]": {"tested_on": "Heart", "assay": "Biodistribution in heart of athymic nu/nu mouse bearing human alphavbeta6 expressing DX3purobeta6 cells at 15 to 30 uCi, iv after 1 hr", "format": "ADME, organism-based", "outline": "as §1"}, "[8]": {"tested_on": "Urinary bladder", "assay": "Biodistribution in bladder of athymic nu/nu mouse bearing human alphavbeta6 expressing DX3purobeta6 cells at 15 to 30 uCi, iv after 1 hr", "format": "ADME, organism-based", "outline": "as §1"}, "[9]": {"assay": "Biodistribution in human alphavbeta6 deficient DX3puro cells bearing athymic nu/nu mouse at 15 to 30 uCi, iv after 1 hr", "format": "ADME, organism-based", "outline": "as §1"}, "[10]": {"tested_on": "Bone", "assay": "Biodistribution in bone of athymic nu/nu mouse bearing human alphavbeta6 expressing DX3purobeta6 cells at 15 to 30 uCi, iv after 1 hr", "format": "ADME, organism-based, Bone element", "outline": "as §1"}, "[11]": {"tested_on": "Blood", "assay": "Biodistribution in blood of athymic nu/nu mouse bearing human alphavbeta6 expressing DX3purobeta6 cells at 15 to 30 uCi, iv after 1 hr", "format": "ADME, organism-based", "outline": "as §1"}, "[12]": {"tested_on": "Spleen", "assay": "Biodistribution in spleen of athymic nu/nu mouse bearing human alphavbeta6 expressing DX3purobeta6 cells at 15 to 30 uCi, iv after 1 hr", "format": "ADME, organism-based", "outline": "as §1"}, "[13]": {"tested_on": "Muscle tissue", "assay": "Biodistribution in muscle of athymic nu/nu mouse bearing human alphavbeta6 expressing DX3purobeta6 cells at 15 to 30 uCi, iv after 1 hr", "format": "ADME, organism-based", "outline": "as §1"}, "[14]": {"assay": "Biodistribution in human alphavbeta6 expressing DX3purobeta6 cells bearing athymic nu/nu mouse at 15 to 30 uCi, iv after 1 hr", "format": "ADME, organism-based", "outline": "as §1"}, "[15]": {"tested_on": "Kidney", "assay": "Biodistribution in kidney of athymic nu/nu mouse bearing human alphavbeta6 expressing DX3purobeta6 cells at 15 to 30 uCi, iv after 1 hr", "format": "ADME, organism-based", "outline": "as §1"}, "[16]": {"tested_on": "Brain", "assay": "Biodistribution in brain of athymic nu/nu mouse bearing human alphavbeta6 expressing DX3purobeta6 cells at 15 to 30 uCi, iv after 1 hr", "format": "ADME, organism-based", "outline": "as §1"}, "[17]": {"assay": "Biodistribution in gall bladder of athymic nu/nu mouse bearing human alphavbeta6 expressing DX3purobeta6 cells at 15 to 30 uCi, iv after 1 hr", "format": "ADME, organism-based", "outline": "as §1"}, "[18]": {"tested_on": "Stomach", "assay": "Biodistribution in stomach of athymic nu/nu mouse bearing human alphavbeta6 expressing DX3purobeta6 cells at 15 to 30 uCi, iv after 1 hr", "format": "ADME, organism-based", "outline": "as §1"}}}
{"smiles": "CC(C)C[C@H](NC(=O)[C@H](CC(=O)O)NC(=O)CNC(=O)[C@H](CCCNC(=N)N)NC(=O)[C@H](CC(C)C)NC(=O)[C@H](CC(N)=O)NC(=O)[C@@H]1CCCN1C(=O)[C@@H](NC(=O)[C@H](C)NC(=O)[C@H](CC(N)=O)NC(=O)CCn1cc(CCC[18F])nn1)C(C)C)C(=O)N[C@@H](CCC(N)=O)C(=O)N[C@H](C(=O)N[C@@H](CC(C)C)C(=O)N[C@@H](C)C(=O)N[C@@H](CCC(N)=O)C(=O)N[C@@H](CCCCN)C(=O)N[C@H](C(=O)N[C@@H](C)C(=O)N[C@@H](CCCNC(=N)N)C(=O)N[C@H](C(N)=O)[C@@H](C)O)C(C)C)C(C)C", "values": [{"measurement": "Drug uptake", "setting": "[1]", "value": 0.3, "unit": "% ID/g"}, {"measurement": "Drug uptake", "setting": "[2]", "value": 1.12, "unit": "% ID/g"}, {"measurement": "Ratio", "setting": "[3]", "value": 3.3}, {"measurement": "Drug uptake", "setting": "[4]", "value": 501, "unit": "% ID/g"}, {"measurement": "Drug uptake", "setting": "[5]", "value": 1.83, "unit": "% ID/g"}, {"measurement": "Ratio", "setting": "[6]", "value": 2.3}, {"measurement": "Drug uptake", "setting": "[7]", "value": 0.47, "unit": "% ID/g"}, {"measurement": "Drug uptake", "setting": "[8]", "value": 6.24, "unit": "% ID/g"}, {"measurement": "Drug uptake", "setting": "[9]", "value": 0.31, "unit": "% ID/g"}, {"measurement": "Drug uptake", "setting": "[10]", "value": 0.39, "unit": "% ID/g"}, {"measurement": "Drug uptake", "setting": "[11]", "value": 0.43, "unit": "% ID/g"}, {"measurement": "Drug uptake", "setting": "[12]", "value": 0.13, "unit": "% ID/g"}, {"measurement": "Drug uptake", "setting": "[13]", "value": 1.01, "unit": "% ID/g"}, {"measurement": "Drug uptake", "setting": "[14]", "value": 1.01, "unit": "% ID/g"}, {"measurement": "Drug uptake", "setting": "[15]", "value": 9.5, "unit": "% ID/g"}, {"measurement": "Drug uptake", "setting": "[16]", "value": 0.05, "unit": "% ID/g"}, {"measurement": "Drug uptake", "setting": "[17]", "value": 4.72, "unit": "% ID/g"}, {"measurement": "Drug uptake", "setting": "[18]", "value": 0.97, "unit": "% ID/g"}]}
{"smiles": "CC(C)C[C@H](NC(=O)[C@H](CC(=O)O)NC(=O)CNC(=O)[C@H](CCCNC(=N)N)NC(=O)[C@H](CC(C)C)NC(=O)[C@H](CC(N)=O)NC(=O)[C@@H]1CCCN1C(=O)[C@@H](NC(=O)[C@H](C)NC(=O)[C@H](CC(N)=O)NC(=O)C(C)[18F])C(C)C)C(=O)N[C@@H](CCC(N)=O)C(=O)N[C@H](C(=O)N[C@@H](CC(C)C)C(=O)N[C@@H](C)C(=O)N[C@@H](CCC(N)=O)C(=O)N[C@@H](CCCCN)C(=O)N[C@H](C(=O)N[C@@H](C)C(=O)N[C@@H](CCCNC(=N)N)C(=O)N[C@H](C(N)=O)[C@@H](C)O)C(C)C)C(C)C", "note": "(stereo partly drawn)", "values": [{"measurement": "Drug uptake", "setting": "[1]", "value": 0.39, "unit": "% ID/g"}, {"measurement": "Drug uptake", "setting": "[2]", "value": 0.51, "unit": "% ID/g"}, {"measurement": "Ratio", "setting": "[3]", "value": 1.9}, {"measurement": "Drug uptake", "setting": "[4]", "value": 311, "unit": "% ID/g"}, {"measurement": "Drug uptake", "setting": "[5]", "value": 2.06, "unit": "% ID/g"}, {"measurement": "Ratio", "setting": "[6]", "value": 1.8}, {"measurement": "Drug uptake", "setting": "[7]", "value": 0.62, "unit": "% ID/g"}, {"measurement": "Drug uptake", "setting": "[8]", "value": 5.3, "unit": "% ID/g"}, {"measurement": "Drug uptake", "setting": "[9]", "value": 0.61, "unit": "% ID/g"}, {"measurement": "Drug uptake", "setting": "[10]", "value": 0.38, "unit": "% ID/g"}, {"measurement": "Drug uptake", "setting": "[11]", "value": 0.64, "unit": "% ID/g"}, {"measurement": "Drug uptake", "setting": "[12]", "value": 0.32, "unit": "% ID/g"}, {"measurement": "Drug uptake", "setting": "[13]", "value": 0.82, "unit": "% ID/g"}, {"measurement": "Drug uptake", "setting": "[14]", "value": 1.18, "unit": "% ID/g"}, {"measurement": "Drug uptake", "setting": "[15]", "value": 4.87, "unit": "% ID/g"}, {"measurement": "Drug uptake", "setting": "[16]", "value": 0.28, "unit": "% ID/g"}, {"measurement": "Drug uptake", "setting": "[17]", "value": 2.13, "unit": "% ID/g"}, {"measurement": "Drug uptake", "setting": "[18]", "value": 3.61, "unit": "% ID/g"}]}
{"smiles": "CC(C)C[C@H](NC(=O)[C@H](CC(=O)O)NC(=O)CNC(=O)[C@H](CCCNC(=N)N)NC(=O)[C@H](CC(C)C)NC(=O)[C@H](CC(N)=O)NC(=O)[C@@H]1CCCN1C(=O)[C@@H](NC(=O)[C@H](C)NC(=O)[C@H](CC(N)=O)NC(=O)c1ccc([18F])cc1)C(C)C)C(=O)N[C@@H](CCC(N)=O)C(=O)N[C@H](C(=O)N[C@@H](CC(C)C)C(=O)N[C@@H](C)C(=O)N[C@@H](CCC(N)=O)C(=O)N[C@@H](CCCCN)C(=O)N[C@H](C(=O)N[C@@H](C)C(=O)N[C@@H](CCCNC(=N)N)C(=O)N[C@H](C(N)=O)[C@@H](C)O)C(C)C)C(C)C", "note": "[[18F]-FBA-A20FMDV2]", "values": [{"measurement": "Drug uptake", "setting": "[1]", "value": 0.23, "unit": "% ID/g"}, {"measurement": "Drug uptake", "setting": "[2]", "value": 0.63, "unit": "% ID/g"}, {"measurement": "Ratio", "setting": "[3]", "value": 3.1}, {"measurement": "Drug uptake", "setting": "[5]", "value": 1.39, "unit": "% ID/g"}, {"measurement": "Ratio", "setting": "[6]", "value": 2.5}, {"measurement": "Drug uptake", "setting": "[7]", "value": 0.31, "unit": "% ID/g"}, {"measurement": "Drug uptake", "setting": "[8]", "value": 8.25, "unit": "% ID/g"}, {"measurement": "Drug uptake", "setting": "[9]", "value": 0.21, "unit": "% ID/g"}, {"measurement": "Drug uptake", "setting": "[10]", "value": 0.29, "unit": "% ID/g"}, {"measurement": "Drug uptake", "setting": "[11]", "value": 0.27, "unit": "% ID/g"}, {"measurement": "Drug uptake", "setting": "[12]", "value": 0.07, "unit": "% ID/g"}, {"measurement": "Drug uptake", "setting": "[13]", "value": 0.56, "unit": "% ID/g"}, {"measurement": "Drug uptake", "setting": "[14]", "value": 0.66, "unit": "% ID/g"}, {"measurement": "Drug uptake", "setting": "[15]", "value": 3.56, "unit": "% ID/g"}, {"measurement": "Drug uptake", "setting": "[16]", "value": 0.02, "unit": "% ID/g"}, {"measurement": "Drug uptake", "setting": "[17]", "value": 15.05, "unit": "% ID/g"}, {"measurement": "Drug uptake", "setting": "[18]", "value": 1.33, "unit": "% ID/g"}]}
